Screening data as filed in PubChem.
PTPN22 inh 2 – blocks human PTPN22 phosphatase activity; Q9Y2R2; actives 0.21% (n = 96,000); recombinant LYP catalytic domain, DiFMUP fluorescence; AID 640; inhibition, % at 2 µM;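 active means inhibition at 2 µM at or above a set limit, the screen mean plus 3 SD, cut at about 24% in these data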
LYP act – activators of human LYP (PTPN22) phosphatase; Q9Y2R2; recombinant LYP, DiFMUP fluorescence; 0 = plate median, 100 = signal doubled; activation, % at 2 µM; actives 0.11% (n = 96,000); AID 697;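 active means activation at 2 µM above a set limit, the mean plus 5 SD, cut at about 37% in these data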
PLK1 kinase inh – blocks human PLK1 kinase activity; inhibition, % at 10 µM; actives 0.53% (n = 97,000); P53350; AID 619; recombinant PLK1 kinase, TR-FRET peptide phosphorylation;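 active means inhibition of 50% or more in the single-concentration screen; inactive means inhibition below 50%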
EphB4 ephrin blk – blocks human EphB4 binding to ephrin-B2 | inhibition, % at 7 µM | EphB4 LBD / TNYL-RAW-Alexa532 peptide, fluorescence polarization | AID 720 | actives 0.15% (n = 97,000);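 active means inhibition above the screen-wide mean inhibition plus 3 SD, cut at about 15% in these data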
PLK1 PBD inh – blocks phosphopeptide binding to human Plk1 polo box domain; Plk1 PBD phosphopeptide binding, fluorescence polarization; inhibition, %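 (tested at about 20 µM)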; actives 0.13% (n = 97,000); P53350; in the data active means inhibition above about 34%, passing the limit was not always enough
Rev-RRE block – HIV Rev-RRE protein-RNA interaction inhibition; P05866; inhibition, % at 8 µM; Rev peptide-RRE RNA binding, FRET; AID 704; actives 0.79% (n = 97,000);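 active means inhibition above the screen-wide mean plus 3 SD, cut at about 35% in these data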
Target sequence (P05866 whole entry, looked up): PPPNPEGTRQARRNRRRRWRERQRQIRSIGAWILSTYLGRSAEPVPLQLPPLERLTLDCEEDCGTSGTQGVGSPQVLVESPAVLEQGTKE
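System: Cy5-labelled duplex RRE RNA binding fluorescein-labelled HIV Rev peptide; Signal: fluorescein-to-Cy5 FRET, 480 nm excitation; Also added: labelled Rev peptide; Compound: one concentration, 8 µM nominal; Buffer or medium: HEPES pH 7.5 salt buffer with EDTA; Read-out: % inhibition of FRET ratio versus controls; Schedule: 5 min preincubation and 15 min binding, 25 °C.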
Each line names hits and unclear results; the compound was inactive in the other large screens; [ ] = dose if it differs, or a comment. This is a sample that favours compounds with a hit; in the whole collection about 1.8% have one here.

CCOC(=O)c1c(C)oc2c1c1c(c3ccccc32)OCN(Cc2cccnc2)C1	EphB4 ephrin blk 16.1
O=C(O)C1CCC(CNCc2cccnc2)CC1 (stereo not drawn)	none
O=C(CN1CCOCC1)N1CCN(C(=O)CN2CCOCC2)CC1	none
N#C/C(C(=O)N1CCOCC1)=C1/SC(Cc2ccccc2)C(=O)N1c1ccccc1 (stereo not drawn)	Rev-RRE block 44
CCc1cc2c(=O)[nH]cnc2s1	none
CN(C)c1ccc(/C=c2\sc3nc(-c4ccccc4)nn3c2=O)cc1	Rev-RRE block 75.0
CCn1nc(C)c(NS(=O)(=O)c2ccccc2)c1C	none
CCC(C(=O)NC1CCCC1)N(Cc1ccc2c(c1)OCO2)C(=O)c1snc(C(N)=O)c1N (stereo not drawn)	none
CN1CCc2c(sc3c2C(=O)NC(c2cn(Cc4ccccc4)c4ccccc24)N3)C1 (stereo not drawn)	Rev-RRE block 79.1
COCCCNc1ncnc2c1[nH]c1ccccc12	PTPN22 inh 2 34
CN1/C(=C\C=Nc2ccccc2)C(C)(C)c2ccccc21	none
Cn1c(=O)cc(SCC(=O)NCCN2CCN(c3ccccc3F)CC2)c2cc(Cl)ccc21	PTPN22 inh 2 33
Cc1ccc(N(CC(=O)NC2CCCC2)C(=O)CCCC(=O)Nc2ccccn2)cc1C	PLK1 kinase inh 57.5
Cn1cc(S(=O)(=O)N2CCN(c3ccccc3)CC2)c(=O)n(C)c1=O	EphB4 ephrin blk 15.9
Cc1cc2c(c(=O)o1)C1(C(=O)N(CC(=O)O)c3ccccc31)C(C#N)=C(N)O2 (stereo not drawn)	Rev-RRE block 49
Cc1cc(NC(=O)CSc2cn(CCNC(=O)c3ccccc3)c3ccccc23)no1	none
Cc1ccc(C(=O)NCCn2cc(SCC(=O)Nc3cc(C)on3)c3ccccc32)cc1	PLK1 kinase inh 61.8 (no result: PTPN22 inh 2, LYP act)
CC(/C=C/c1ccc2c(c1)OCO2)=N/NC(=O)CNc1ccc(C)cc1	none
CCOc1ccc(C2C(C(=O)c3ccco3)=C(O)C(=O)N2CCN(C)C)cc1 (stereo not drawn)	none
CCSC1=N/C(=C\c2ccc(C(=O)O)cc2)C(=O)S1	none
Cc1[nH]nc2c1C1(CCOCC1)C(C#N)=C(N)O2	none
COc1ccccc1C1N(c2ccc(F)cc2)C(=O)C2CCCN21 (stereo not drawn)	none
Cn1cc([N+](=O)[O-])c(C(=O)Nc2cc(Oc3cccnc3)cc([N+](=O)[O-])c2)n1	none
O=C(NCCN1CCOCC1)c1ccc2c(c1)ncn2C1CCCCC1	none
COc1ccc(N(CC(=O)N2CCc3ccccc32)S(=O)(=O)c2c(C)n[nH]c2C)cc1	none
Cc1ccc2nc(SCc3nc4c(cnn4-c4ccccc4)c(=O)[nH]3)[nH]c2c1	PLK1 kinase inh 54
CC(=O)Nc1nc2n(n1)C(c1ccc(Cl)cc1)C=C(C)N2 (stereo not drawn)	none
Cc1ccc(C(=O)/C=C/c2ccc(Br)cc2)o1	none
COc1ccc(N=NC2=C(O)CC(C)(C)CC2=O)cc1	none
CCOCC(=O)Nc1nnc(SCCOC)s1	PLK1 kinase inh 51.5
c1ccc2[nH]c(SN3CCOCC3)nc2c1	none
COc1ccc(S(=O)(=O)Cc2ccc(C(=O)NCc3ccccn3)o2)cc1	PLK1 kinase inh 68 (no result: PTPN22 inh 2, LYP act)
CC(c1nnc(Sc2nnnn2-c2ccccc2)n1-c1ccc(F)cc1)N(C)C (stereo not drawn)	none
CCN(CC)c1ccc2cc(-c3nnc(-c4ccccc4)o3)c(=O)oc2c1	Rev-RRE block 141[fluorescence artefact?]
O=C1N2CCSC2=NC1(Nc1nccs1)C(F)(F)F (stereo not drawn)	none
CC1(C)Cc2c(C#N)c(N3CCN(C(=O)c4ccco4)CC3)nc(-c3ccco3)c2CS1	none
O=c1oc(/C=C/c2ccccc2)nc2sc3c(c12)CCC3	Rev-RRE block 38
Cc1ccc(S(=O)(=O)Nc2nc3ccccc3nc2NCc2ccco2)cc1	Rev-RRE block 45.8
CCCCn1c(CN(Cc2ccccc2)Cc2ccccc2)nc2c1c(=O)n(C)c(=O)n2C	none
CCOC(=O)SC1=N/C(=C\c2ccc(N(C)C)cc2)C(=O)S1	Rev-RRE block 101[fluorescence artefact?]
O=C(CCc1ccccc1)n1nc(-c2ccco2)nc1SCc1ccccc1	none
COc1ccc(C2C(C(C)=O)=C(C)N=c3s/c(=C\c4cc(C)n(C)c4C)c(=O)n32)c(OC)c1 (stereo not drawn)	Rev-RRE block 128[fluorescence artefact?]
N#CC1=C(SCC(=O)c2cc3ccccc3oc2=O)NC(=O)C(C#N)C12CCCC2 (stereo not drawn)	Rev-RRE block 112.6[fluorescence artefact?]
C=CCNC(=O)C1CC(=O)N(c2ccc(C)cc2)C1 (stereo not drawn)	PLK1 kinase inh 59.2 (no result: PTPN22 inh 2, LYP act)
O=C(CCCSc1nnnn1-c1ccccc1)c1ccc(F)cc1	none
COc1ccccc1N=c1oc2cc(O)ccc2cc1C(N)=O	Rev-RRE block 63
CCOC(=O)CSC(C)C(=O)Nc1nnc(C(C)C)s1 (stereo not drawn)	PLK1 kinase inh 64 (no result: PTPN22 inh 2, LYP act)
O=C(Cn1nc(Cc2cccnc2)c2ccccc2c1=O)NCCCN1CCCC1=O	none
COc1ccc(C2C=C(c3ccc(Cl)cc3)Nc3nc(NC(C)=O)nn32)cc1 (stereo not drawn)	Rev-RRE block 77.9
CNC(=S)NNC(=O)c1cccn(Cc2ccc(Cl)c(Cl)c2)c1=O	PTPN22 inh 2 69.4
COc1cccc(C2C(C(=O)c3ccc(C)o3)=C(O)C(=O)N2CCCN(C)C)c1 (stereo not drawn)	none
Cc1noc(/C=C/c2ccc(-c3ccccc3Cl)o2)c1[N+](=O)[O-]	Rev-RRE block 103.5[fluorescence artefact?]
O=C(Nc1cccn(Cc2c(Cl)cccc2Cl)c1=O)c1ccccc1Cl	none
CC1C/C(=C/c2cccn2C)C(=O)/C(=C/c2cccn2C)C1 (stereo not drawn)	Rev-RRE block 136[fluorescence artefact?]
COc1ccc(-c2nnc(-c3cc4c(ccc5ccccc54)oc3=O)o2)cc1	none
CCCCC1(C)OC(=O)C(=Cc2ccc(N(C)C)cc2)C(=O)O1 (stereo not drawn)	Rev-RRE block 54
CC(=O)Nc1ccc(OCC=C(Cl)Cl)cc1	EphB4 ephrin blk 16.2
Cc1ccc(S(=O)(=O)c2ccc(Oc3cccc(C)c3)cc2)cc1	none
O=C(CSc1nccc(=O)[nH]1)Nc1ccc(S(=O)(=O)N2CCOCC2)cc1	none
CCCSc1n[nH]c(NC(C)=O)n1	PLK1 kinase inh 69 (no result: PTPN22 inh 2, LYP act)
O=C(N/N=C/c1cc(Br)ccc1O)C(=O)Nc1ccccc1OC(F)(F)C(F)F	Rev-RRE block 49
COc1ccc(S(=O)(=O)Cc2ccc(C(=O)N3CCN(c4ccccc4F)CC3)o2)cc1	PLK1 kinase inh 63 (no result: PTPN22 inh 2, LYP act)
C/C(=N\n1nnnc1Nc1ccccc1)c1ccc(N)cc1	none
